ChEMBL document CHEMBL1137629, “Antiproliferative effect of dihydroxyacetone on Trypanosoma brucei bloodstream forms: cell cycle progression, subcellular alterations, and cell death” (Antimicrob Agents Chemother, 2007)
pIC50: −log10 of the molar value. The source made the active and inactive calls. The calls are words filed in the database; no cut-off is given here.

What was measured:
Trypanosoma brucei [1] = experiment: Trypanocidal activity against Trypanosoma brucei bloodstream form assessed as induction of autophagy at 3 mM after 24 hrs by transmission electron microscopy; type: functional, organism-based
Outline: (§1)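 Parasites exposed 24 h to 3 mM DHA. 10⁸ cells fixed 1 h at 4°C in 2% glutaraldehyde in 0.2 M sodium cacodylate with 0.12 M sucrose, held overnight in buffer, postfixed in 1.5% osmium tetroxide and stained with 0.5% uranyl acetate. Dehydrated in ethanol, cleared in propylene oxide, embedded in Agar 100. Sections stained with 5% uranyl acetate and 0.4% lead citrate for TEM. Rapamycin (5 μM) served as the autophagy positive control.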

Trypanosoma brucei [2] = experiment: Trypanocidal activity against Trypanosoma brucei bloodstream form assessed as phosphatase activity; type: functional, organism-based
Outline: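 Parasites in exponential growth diluted to 2 × 10⁵ cells/ml and cultured 24 h with 1–4 mM DHA. Lysis buffer with p-nitrophenyl phosphate (in 1 M sodium acetate pH 5.5, 1% Triton X-100) added. Read at 405 nm after 6 h at 37°C. IC₅₀ derived from phosphatase activity (Bodley method).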

Trypanosoma brucei [3] = experiment: Effect on cell cycle of Trypanosoma brucei bloodstream form assessed as increase in cells with two nuclei and one kinetoplast at 1 to 3 mM using DAPI staining by phase-contrast microscopy; type: functional, organism-based
Outline: (§2)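 Bloodstream forms (MITat 1.2, EATRO 427) grown 24 h with or without DHA. Aliquots washed twice in PBS, resuspended, placed on slides and fixed with methanol. Stained 5 min with DAPI (0.1 μg/ml final), then washed. Phase-contrast and fluorescence images scored for nucleus/kinetoplast numbers (1N1K, 1N2K, 2N2K, 2N1K, abnormal). n = 4, Student's t test, SD.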

Trypanosoma brucei [4] = experiment: Effect on morphological changes in Trypanosoma brucei bloodstream form assessed as increase in cell size after 24 hrs using DAPI staining by phase-contrast microscopy; type: functional, organism-based
Trypanosoma brucei [5] = experiment: Effect on morphological changes in Trypanosoma brucei bloodstream form assessed as presence of more than one flagellum at 3 mM after 24 hrs by transmission electron microscopy; type: functional, organism-based; outline: as §1
Trypanosoma brucei [6] = experiment: Induction of apoptosis-like programmed cell death in Trypanosoma brucei bloodstream form assessed as loss of mitochondrial-membrane potential at 3 mM after 24 hrs by TMRE staining; type: functional
Outline: (§3)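 T. brucei MITat 1.2 (EATRO 427) bloodstream forms were grown axenically at 37°C, 5% CO₂ and exposed to DHA for 24 h. Cells at 10⁶/ml were stained with 25 nM TMRE in culture medium for 30 min at 37°C and read at once by flow cytometry. Depolarization control: valinomycin 100 nM. Lower fluorescence signifies lost membrane potential.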

Trypanosoma brucei [7] = experiment: Cell cycle arrest in Trypanosoma brucei bloodstream form assessed as accumulation at G2/M phase at 2 mM after 24 hrs using propidium iodide staining by FACS analysis; type: functional
Outline: (§4)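 T. brucei bloodstream forms (MITat 1.2, strain EATRO 427), axenic culture at 37°C, 5% CO₂. Treated 24 h. At least 5 × 10⁵ cells washed in PBS, lysed hypotonically 30 min at room temperature in 10 mM phosphate buffer pH 7.4 with 6 μM digitonin. Nuclei stained with propidium iodide (10 μg/ml final) and analysed by flow cytometry for G₁/S/G₂ distribution and degraded DNA.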

Trypanosoma brucei [8] = experiment: Effect on morphological changes in Trypanosoma brucei bloodstream form assessed as dilation of mitochondrion membrane at 3 mM after 24 hrs by transmission electron microscopy; type: functional, organism-based; outline: as §1
Trypanosoma brucei [9] = experiment: Effect on morphological changes in Trypanosoma brucei bloodstream form assessed as increase in cisternal and vesicular structures within cytosol at 3 mM after 24 hrs by transmission electron microscopy; type: functional, organism-based; outline: as §1
Trypanosoma brucei [10] = experiment: Effect on cell cycle of Trypanosoma brucei bloodstream form assessed as DNA content at 4 mM after 24 hrs using propidium iodide staining by FACS analysis; type: functional; outline: as §4
Trypanosoma brucei [11] = experiment: Induction of apoptosis-like programmed cell death in Trypanosoma brucei bloodstream form assessed as loss of mitochondrial-membrane potential at 1 mM after 24 hrs by TMRE staining; type: functional; outline: as §3
Trypanosoma brucei [12] = experiment: Effect on cell cycle of Trypanosoma brucei bloodstream form assessed as induction of necrosis at 1 mM after 24 hrs using propidium iodide staining by FACS analysis; type: functional
Outline: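 Bloodstream forms exposed 24 h at 37°C, 5% CO₂. Cells at 2 × 10⁶/ml incubated 10 min with propidium iodide (5 μg/ml), and uptake read by flow cytometry as a measure of membrane integrity. Digitonin (6 μM) served as the necrosis positive control.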

Trypanosoma brucei [13] = experiment: Effect on cell cycle of Trypanosoma brucei bloodstream form assessed as DNA content at 1 mM after 24 hrs using propidium iodide staining by FACS analysis; type: functional; outline: as §4
Trypanosoma brucei [14] = experiment: Induction of apoptosis-like programmed cell death in Trypanosoma brucei bloodstream form assessed as phosphatidylserine exposure in outer leaflet of plasma membrane at 5 uM after 24 hrs by V-Fluos staining staining; type: functional
Trypanosoma brucei [15] = experiment: Trypanocidal activity against Trypanosoma brucei bloodstream form at < 1 mM; type: functional, organism-based
Trypanosoma brucei [16] = experiment: Effect on morphological changes in Trypanosoma brucei bloodstream form assessed as presence of kinetoplast after 24 hrs using DAPI staining by phase-contrast microscopy; type: functional, organism-based; outline: as §2
Trypanosoma brucei [17] = experiment: Effect on morphological changes in Trypanosoma brucei bloodstream form assessed as dilation of mitochondrial membrane at 3 mM after 24 hrs by transmission electron microscopy; type: functional, organism-based; outline: as §1
Trypanosoma brucei [18] = experiment: Trypanocidal activity against Trypanosoma brucei bloodstream form at > 1 mM; type: functional, organism-based
Trypanosoma brucei [19] = experiment: Effect on morphological changes in Trypanosoma brucei bloodstream form assessed as presence of kinetoplast at 5 mM after 20 hrs by scanning electron microscopy; type: functional, organism-based
Outline: (§5)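 Cells grown 20 h with 5 mM DHA. Fixed and stained as for TEM (glutaraldehyde, osmium tetroxide, uranyl acetate), then dehydrated through 50, 75, 95 and 100% ethanol. Critical-point dried and gold-palladium sputter-coated for scanning electron microscopy.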

Trypanosoma brucei [20] = experiment: Effect on cell cycle of Trypanosoma brucei bloodstream form assessed as DNA content at 5 uM after 24 hrs using propidium iodide staining by FACS analysis; type: functional; outline: as §4
Trypanosoma brucei [21] = experiment: Effect on cell cycle of Trypanosoma brucei bloodstream form assessed as DNA content at 3 mM after 24 hrs using propidium iodide staining by FACS analysis; type: functional; outline: as §4
Trypanosoma brucei [22] = experiment: Effect on morphological changes in Trypanosoma brucei bloodstream form assessed as presence of more than one flagellum after 24 hrs using DAPI staining by phase-contrast microscopy; type: functional, organism-based; outline: as §2
Trypanosoma brucei [23] = experiment: Induction of programmed cell death in Trypanosoma brucei bloodstream form assessed as death of total cell population at > 4 mM up to 24 hrs using propidium iodide staining by FACS analysis
Trypanosoma brucei [24] = experiment: Induction of apoptosis-like programmed cell death in Trypanosoma brucei bloodstream form assessed as loss of mitochondrial-membrane potential at 2 mM after 24 hrs by TMRE staining; type: functional; outline: as §3
Trypanosoma brucei [25] = experiment: Induction of apoptosis-like programmed cell death in Trypanosoma brucei bloodstream form assessed as loss of mitochondrial-membrane potential at 5 uM after 24 hrs by TMRE staining; type: functional
Trypanosoma brucei [26] = experiment: Effect on morphological changes in Trypanosoma brucei bloodstream form assessed as presence of atypical combination of number of nucleus at 5 mM after 20 hrs by scanning electron microscopy; type: functional, organism-based; outline: as §5
Trypanosoma brucei [27] = experiment: Effect on cell cycle of Trypanosoma brucei bloodstream form assessed as increase in cells with two nuclei and two kinetoplasts at 1 to 3 mM using DAPI staining by phase-contrast microscopy; type: functional, organism-based; outline: as §2
Trypanosoma brucei [28] = experiment: Effect on morphological changes in Trypanosoma brucei bloodstream form assessed as increase in mitochondrion size at 3 mM after 24 hrs by transmission electron microscopy; type: functional, organism-based; outline: as §1

Question: Which results are given for O=C(CO)CO [DIHYDROXYACETONE]?
Answer: Activity (Trypanosoma brucei [1]): Active; pIC50 (Trypanosoma brucei [2]): 2.99; Activity (Trypanosoma brucei [3]): Active; Activity (Trypanosoma brucei [4]): Dose-dependent effect; Activity (Trypanosoma brucei [5]): Active; Activity (Trypanosoma brucei [6]): 12.3%; Activity (Trypanosoma brucei [7]): <=70%; Activity (Trypanosoma brucei [8]): Active; Activity (Trypanosoma brucei [9]): Active; Activity (Trypanosoma brucei [10]): 9.7%; Activity (Trypanosoma brucei [11]): 4.9%; Activity (Trypanosoma brucei [12]): 4%; Activity (Trypanosoma brucei [13]): 4.5%; Activity (Trypanosoma brucei [14]): 35.8%; Activity (Trypanosoma brucei [15]): Active; Activity (Trypanosoma brucei [16]): Dose-dependent effect; Activity (Trypanosoma brucei [17]): Active; Activity (Trypanosoma brucei [18]): Active; Activity (Trypanosoma brucei [19]): inactive; Activity (Trypanosoma brucei [20]): 47%; Activity (Trypanosoma brucei [21]): 8%; Activity (Trypanosoma brucei [22]): Dose-dependent effect; Activity (Trypanosoma brucei [23]): Active; Activity (Trypanosoma brucei [24]): 7.3%; Activity (Trypanosoma brucei [25]): 31.4%; Activity (Trypanosoma brucei [26]): inactive; Activity (Trypanosoma brucei [27]): Active; Activity (Trypanosoma brucei [28]): Active
